Reference: ChEMBL document CHEMBL4316601, “Esterase-Sensitive and pH-Controlled Carbon Monoxide Prodrugs for Treating Systemic Inflammation” (J Med Chem, 2019)
Blank lines part the entries; values can stand above or below the compound they belong to. Active and inactive are the calls of the source. The calls are words filed in the database; no cut-off is given here.

Legend:
[1] = Drug metabolism in PBS buffer assessed as (1S,4S)-1,4-Dimethyl-7-oxo-5,6-diphenyl-3-(phenylsulfonyl)bicyclo[2.2.1]hept-5-ene-2-carbaldehyde formation at pH 7 at 20 uM in absence of porcine liver esterase after 6 hrs by HPLC analysis
How it was run: (§1)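 The prodrug was incubated without porcine liver esterase for up to 6 h, in either PBS (pH 7) or simulated gastric fluid (pH ~1). HPLC monitored hydrolysis to the acetal-cleaved bicyclic intermediate.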

[2] = Drug metabolism in pH 1 SGF assessed as (1S,4S)-1,4-Dimethyl-7-oxo-5,6-diphenyl-3-(phenylsulfonyl)bicyclo[2.2.1]hept-5-ene-2-carbaldehyde formation at 20 uM in absence of porcine liver esterase after 6 hrs by HPLC analysis; how it was run: as §1
[3] = Drug metabolism in rabbit serum assessed as esterase-mediated (1S,4S)-1,4-Dimethyl-7-oxo-5,6-diphenyl-3-(phenylsulfonyl)bicyclo[2.2.1]hept-5-ene-2-carbaldehyde metabolite formation by measuring half life by HPLC analysis; assay type: ADME, cell-free, Oryctolagus cuniculus
How it was run: (§2)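 The prodrug was incubated in mouse, rat, rabbit or human serum. HPLC followed esterase-mediated hydrolysis to the bicyclic intermediate, giving a half-life, and the subsequent beta-elimination was followed for up to 20 h.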

[4] = system: RAW264.7; experiment: Cytotoxicity against mouse RAW264.7 cells assessed as reduction in cell viability at 50 uM uM incubated for 5 hrs by WST8 assay; assay type: cell-based; conditions: raw264.7, 5 h
[5] = target: T1, Liver carboxylesterase (Sus scrofa, UniProt Q29550); experiment: Drug metabolism in pH 1 SGF assessed as porcine liver esterase-mediated (1S,4S)-1,4-Dimethyl-7-oxo-5,6-diphenyl-3-(phenylsulfonyl)bicyclo[2.2.1]hept-5-ene-2-carbaldehyde formation at 20 uM after 2 mins by HPLC analysis; assay type: ADME; conditions: pig, isolated protein, pH 1, 2 min
T1 sequence (Q29550 whole entry): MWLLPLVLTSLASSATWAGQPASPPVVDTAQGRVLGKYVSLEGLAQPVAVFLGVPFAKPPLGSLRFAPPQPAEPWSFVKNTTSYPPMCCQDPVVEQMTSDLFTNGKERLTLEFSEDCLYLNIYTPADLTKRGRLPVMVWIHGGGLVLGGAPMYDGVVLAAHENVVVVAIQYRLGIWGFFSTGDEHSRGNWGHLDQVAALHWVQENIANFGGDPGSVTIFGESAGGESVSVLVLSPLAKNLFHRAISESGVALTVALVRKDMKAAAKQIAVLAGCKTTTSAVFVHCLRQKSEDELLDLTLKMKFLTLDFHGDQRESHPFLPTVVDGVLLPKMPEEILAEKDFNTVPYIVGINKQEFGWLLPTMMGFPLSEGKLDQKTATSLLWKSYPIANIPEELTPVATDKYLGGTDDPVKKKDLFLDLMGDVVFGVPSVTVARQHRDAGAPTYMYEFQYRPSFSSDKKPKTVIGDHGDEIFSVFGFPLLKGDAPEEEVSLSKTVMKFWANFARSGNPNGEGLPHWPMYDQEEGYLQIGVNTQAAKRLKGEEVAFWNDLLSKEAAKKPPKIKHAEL
How it was run: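 The prodrug was incubated in simulated gastric fluid (pH ~1) containing porcine liver esterase at 37 °C. HPLC tracked formation of the hydrolysed bicyclic intermediate and of the beta-elimination product for up to 7 h.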

[6] = system: Mus musculus; experiment: Hepatoprotective activity in LPS-stimulated ip dosed C57BL/6 mouse assessed as reduction in LPS-induced ALT levels pretreated for 30 mins followed by LPS addition and measured after 6 hrs; assay type: functional, organism-based
[7] = system: Mus musculus; experiment: Hepatoprotective activity in LPS-stimulated ip dosed C57BL/6 mouse assessed as reduction in LPS-induced AST levels pretreated for 30 mins followed by LPS addition and measured after 6 hrs; assay type: functional, organism-based
[8] = Drug metabolism in human serum assessed as esterase-mediated (1S,4S)-1,4-Dimethyl-7-oxo-5,6-diphenyl-3-(phenylsulfonyl)bicyclo[2.2.1]hept-5-ene-2-carbaldehyde metabolite formation by measuring half life by HPLC analysis; assay type: ADME, cell-free; how it was run: as §2
[9] = system: RAW264.7; experiment: Antiinflammatory activity in mouse RAW264.7 cells assessed as reduction in LPS-induced TNFalpha secretion preincubated for 4 hrs followed by LPS addition and measured after 1 hr by ELISA; assay type: functional, cell-based
[10] = Drug metabolism in rat serum assessed as esterase-mediated (1S,4S)-1,4-Dimethyl-7-oxo-5,6-diphenyl-3-(phenylsulfonyl)bicyclo[2.2.1]hept-5-ene-2-carbaldehyde metabolite formation by measuring half life by HPLC analysis; assay type: ADME, cell-free; how it was run: as §2
[11] = Drug metabolism in mouse serum assessed as esterase-mediated (1S,4S)-1,4-Dimethyl-7-oxo-5,6-diphenyl-3-(phenylsulfonyl)bicyclo[2.2.1]hept-5-ene-2-carbaldehyde metabolite formation by measuring half life by HPLC analysis; assay type: ADME, cell-free; how it was run: as §2
[12] = Drug metabolism in mouse RAW264.7 cells assessed as carbon monoxide release at 50 uM after 5 hrs by COP1-based fluorescence assay; assay type: ADME, cell-based; conditions: raw264.7, 5 h
[13] = target: T1, Liver carboxylesterase; experiment: Drug metabolism in PBS buffer assessed as porcine liver esterase-mediated (1S,4S)-1,4-Dimethyl-7-oxo-5,6-diphenyl-3-(phenylsulfonyl)bicyclo[2.2.1]hept-5-ene-2-carbaldehyde formation at pH 7 at 20 uM incubated for 48 hrs by HPLC analysis; assay type: ADME; conditions: pig, isolated protein, pH 7, 48 h
[14] = system: Mus musculus; experiment: Hepato-protective activity in LPS-stimulated C57BL/6 mouse assessed as reduction in LPS-induced liver injury at 10 mg/kg, ip pretreated for 30 mins followed by LPS addition and measured after 6 hrs by hematoxylin and eosin staining based assay; assay type: functional, organism-based
[15] = target: T1, Liver carboxylesterase; experiment: Drug metabolism in PBS buffer assessed as porcine liver esterase-mediated carbon monoxide release at pH 7 at 20 uM incubated for 48 hrs by HPLC analysis; assay type: ADME; conditions: pig, isolated protein, pH 7, 48 h
How it was run: (§3)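 Prodrug at a starting concentration of 20 was incubated with porcine liver esterase (3 U/mL) in PBS containing 5% DMSO at 37 °C. CO release was followed by HPLC as formation of the beta-elimination product.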

[16] = system: Mus musculus; experiment: Antiinflammatory activity in LPS-stimulated ip dosed C57BL/6 mouse assessed as inhibition of LPS-induced serum TNFalpha levels pretreated for 30 mins followed by LPS addition and measured after 6 hrs by ELISA; assay type: functional, organism-based
[17] = target: T1, Liver carboxylesterase; experiment: Drug metabolism in PBS buffer assessed as porcine liver esterase-mediated (1S,4S)-1,4-Dimethyl-7-oxo-5,6-diphenyl-3-(phenylsulfonyl)bicyclo[2.2.1]hept-5-ene-2-carbaldehyde formation at pH 7 at 20 uM after 36 hrs by HPLC analysis; conditions: pig, pH 7, 36 h
[18] = target: T1, Liver carboxylesterase; experiment: Drug metabolism in PBS buffer assessed as porcine liver esterase-mediated carbon monoxide release at pH 7 at 20 uM after 36 hrs by HPLC analysis; assay type: ADME; conditions: pig, isolated protein, pH 7, 36 h; how it was run: as §3
[19] = target: T1, Liver carboxylesterase; experiment: Drug metabolism in PBS buffer assessed as porcine liver esterase-mediated 3',6'-dimethyl-[1,1':2',1''-terphenyl]-4'-carbaldehyde formation at pH 7 at 20 uM after 36 hrs by HPLC analysis; conditions: pig, pH 7, 36 h; how it was run: as §3
[20] = system: Mus musculus; experiment: Hepatoprotective activity in LPS-stimulated C57BL/6 mouse assessed as reduction in LPS-induced AST levels at 10 mg/kg, ip pretreated for 30 mins followed by LPS addition and measured after 6 hrs; assay type: functional, organism-based
[21] = system: RAW264.7; experiment: Cytotoxicity against mouse RAW264.7 cells assessed as reduction in cell viability at 200 uM by WST8 assay; assay type: cell-based; conditions: raw264.7, 200 µM
[22] = system: Mus musculus; experiment: Hepatoprotective activity in LPS-stimulated C57BL/6 mouse assessed as reduction in LPS-induced ALT levels at 10 mg/kg, ip pretreated for 30 mins followed by LPS addition and measured after 6 hrs; assay type: functional, organism-based
[23] = system: RAW264.7; experiment: Antiinflammatory activity in mouse RAW264.7 cells assessed as reduction in LPS-induced TNFalpha secretion at 12.5 to 100 uM preincubated for 4 hrs followed by LPS addition and measured after 1 hr by ELISA; assay type: functional, cell-based
[24] = system: Mus musculus; experiment: Antiinflammatory activity in LPS-stimulated C57BL/6 mouse assessed as inhibition of LPS-induced serum TNFalpha levels at 10 mg/kg, ip pretreated for 30 mins followed by LPS addition and measured after 6 hrs by ELISA; assay type: functional, organism-based
[25] = Drug metabolism in pH 7.4 PBS assessed as 3',6'-dimethyl-[1,1':2',1''-terphenyl]-4'-carbaldehyde fromation by HPLC
[26] = Drug metabolism in PBS buffer assessed as half life for carbon monoxide release at pH 7 by HPLC analysis
[27] = Drug metabolism in pH 7.4 PBS assessed as CO bounded myoglobin formation by measuring maximal absorption peak of deoxy-Mb incubated for 2 hrs by UV-vis absorption spectroscopy based myoglobin-CO assay

Drug metabolism [1]: Metabolite not detected
Drug metabolism [2]: Metabolite not detected
t1/2 [3]: 30 min
Drug metabolism [5]: Metabolite_Detected
t1/2 [8]: 840 min
t1/2 [10]: 10 min
t1/2 [11]: 3 min
Drug metabolism [12]: Metabolite_Detected
Drug metabolism [13]: Metabolite_Detected
t1/2 [15]: 30 to 480 min
Structure (SMILES): CC(=O)OC(OC(C)=O)[C@@H]1[C@H](S(=O)(=O)c2ccccc2)[C@]2(C)C(=O)[C@]1(C)C(c1ccccc1)=C2c1ccccc1
Activity [4]: Non-Toxic
Activity [6]: Dose-dependent effect
Activity [7]: Dose-dependent effect
inhibition [9]: Dose-dependent effect
Activity [14]: Active
Activity [16]: Dose-dependent effect

Drug metabolism [13]: Metabolite_Detected
Structure (SMILES): CCCC(=O)OC(OC(=O)CCC)[C@@H]1[C@H](S(=O)(=O)c2ccccc2)[C@]2(C)C(=O)[C@]1(C)C(c1ccccc1)=C2c1ccccc1

Drug metabolism [17]: Metabolite_Notdetected
Drug metabolism [18]: Metabolite_Notdetected
Drug metabolism [19]: Metabolite_Notdetected
Structure (SMILES): CC(C)(C)C(=O)OC(OC(=O)C(C)(C)C)[C@@H]1[C@H](S(=O)(=O)c2ccccc2)[C@]2(C)C(=O)[C@]1(C)C(c1ccccc1)=C2c1ccccc1

Structure (SMILES): Cc1cc(C=O)c(C)c(-c2ccccc2)c1-c1ccccc1
Activity [20]: inactive
Activity [21]: Non-Toxic
Activity [22]: inactive
inhibition [23]: inactive
Activity [14]: inactive
Activity [24]: inactive

Drug metabolism [13]: Metabolite_Detected
Structure (SMILES): C[C@@]12C(=O)[C@](C)(C(c3ccccc3)=C1c1ccccc1)[C@@H](S(=O)(=O)c1ccccc1)[C@H]2C(OC(=O)C1CC1)OC(=O)C1CC1

Structure (SMILES): C[C@@]12C(=O)[C@](C)(C(c3ccccc3)=C1c1ccccc1)[C@@H](S(=O)(=O)c1ccccc1)[C@H]2C=O
Drug metabolism [25]: Metabolite detected
T1/2 [26]: 30 min
Drug metabolism [27]: Metabolite detected
